How the values were obtained:
Adenosine receptor A3 [1] = biological target: Adenosine receptor A3 (Homo sapiens, UniProt P0DMS8, H272E); experiment: Binding affinity at Mutant (H272E) human adenosine A3 receptor expressed in COS-7 cells; format: cell-based
Adenosine receptor A3 [2] = biological target: T1, Adenosine receptor A3 (Homo sapiens, UniProt P0DMS8); experiment: Binding affinity at wild-type Adenosine A3 receptor expressed in COS-7 cells; format: cell-based
T1 sequence (P0DMS8 whole entry): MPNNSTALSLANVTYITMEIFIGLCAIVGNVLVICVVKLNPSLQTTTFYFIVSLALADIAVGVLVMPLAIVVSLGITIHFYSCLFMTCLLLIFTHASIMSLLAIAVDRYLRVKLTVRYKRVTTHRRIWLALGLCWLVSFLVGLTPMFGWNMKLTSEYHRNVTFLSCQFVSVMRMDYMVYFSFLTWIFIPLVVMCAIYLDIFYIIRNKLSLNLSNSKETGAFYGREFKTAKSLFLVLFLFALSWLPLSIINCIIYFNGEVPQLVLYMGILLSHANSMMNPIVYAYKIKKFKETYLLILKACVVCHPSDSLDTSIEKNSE

Adenosine receptor A3 [3] = biological target: T2, Adenosine receptor A3 (Rattus norvegicus, UniProt P28647); experiment: Binding affinity at rat adenosine A3 receptor in CHO cells; format: cell-based
T2 sequence (P28647 whole entry): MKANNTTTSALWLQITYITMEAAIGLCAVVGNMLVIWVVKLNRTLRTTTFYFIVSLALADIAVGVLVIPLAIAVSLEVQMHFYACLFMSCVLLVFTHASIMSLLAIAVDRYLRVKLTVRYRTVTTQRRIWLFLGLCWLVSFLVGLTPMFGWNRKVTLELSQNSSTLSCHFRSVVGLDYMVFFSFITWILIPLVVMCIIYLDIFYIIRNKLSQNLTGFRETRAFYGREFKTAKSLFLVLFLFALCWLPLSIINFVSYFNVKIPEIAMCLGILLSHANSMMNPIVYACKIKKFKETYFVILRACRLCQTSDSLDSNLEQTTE

Adenosine receptor A1 = biological target: T3, Adenosine receptor A1 (Rattus norvegicus, UniProt P25099); experiment: Binding affinity at rat brain Adenosine A1 receptor
T3 sequence (P25099 whole entry): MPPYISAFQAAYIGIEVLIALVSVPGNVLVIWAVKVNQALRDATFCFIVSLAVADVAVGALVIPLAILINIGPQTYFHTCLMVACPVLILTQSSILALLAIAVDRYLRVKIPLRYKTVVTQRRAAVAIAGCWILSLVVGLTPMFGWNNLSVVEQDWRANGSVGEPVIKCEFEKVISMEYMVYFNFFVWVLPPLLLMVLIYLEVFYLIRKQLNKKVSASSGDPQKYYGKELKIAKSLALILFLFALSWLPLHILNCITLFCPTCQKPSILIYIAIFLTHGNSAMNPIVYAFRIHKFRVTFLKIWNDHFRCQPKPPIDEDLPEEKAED
How it was run: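 Rat cerebral cortex membranes labelled with [3H]R-PIA. Adenosine deaminase 3 units/mL present during membrane preparation, during a 30 min preincubation at 30 °C and during incubation. Filtration on GF/B filters. At least five competitor concentrations spanning 3 log units. […] Three independent experiments in duplicate.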

Adenosine receptor A3 [4] = biological target: T2, Adenosine receptor A3; experiment: Binding affinity at rat adenosine A3 receptor in RBL-2H3 cells; format: cell-based
How it was run: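 Rat A3 receptors endogenously expressed in RBL-2H3 cells; displacement of [125I]AB-MECA at 1 nM in 50 mM Tris, 10 mM Mg2+, 1 mM EDTA, pH 8.0. Nonspecific binding defined with 100 μM R-PIA. Filtration on GF/B filters. At least five competitor concentrations. IC50 by nonlinear regression, converted to Ki by Cheng–Prusoff (Kd 1.46 nM). Three independent experiments in duplicate.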

Sequence of Adenosine receptor A3 (Homo sapiens, UniProt P0DMS8, H272E) (P0DMS8 whole entry H272E): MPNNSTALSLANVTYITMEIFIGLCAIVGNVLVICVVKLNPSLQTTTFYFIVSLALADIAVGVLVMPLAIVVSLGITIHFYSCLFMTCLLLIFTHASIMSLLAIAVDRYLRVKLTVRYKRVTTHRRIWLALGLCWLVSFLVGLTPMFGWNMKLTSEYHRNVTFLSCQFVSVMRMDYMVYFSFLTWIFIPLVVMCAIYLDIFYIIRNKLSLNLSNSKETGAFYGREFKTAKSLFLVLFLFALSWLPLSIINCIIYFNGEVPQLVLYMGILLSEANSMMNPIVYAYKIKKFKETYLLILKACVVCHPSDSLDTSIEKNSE

Ki (Adenosine receptor A3 [1]) [µM] | Ki (Adenosine receptor A3 [2]) [µM] | Ki (Adenosine receptor A1) [µM] | Ki (Adenosine receptor A3 [4]) [µM] | SMILES | Ki (Adenosine receptor A3 [3]) [µM]
11.6 | 0.65 |  |  | Nc1nc(Cl)nc2c1ncn2[C@@H]1O[C@H](CO)[C@@H](O)[C@H]1O | 
0.0023 | 0.0046 | 6.69 |  | CNC(=O)[C@@H]1C[C@H](N)[C@H](n2cnc3c(NCc4cccc(I)c4)nc(Cl)nc32)O1 | 3.4
0.075 | 0.442 | > 10 | 84 | Nc1ncnc2c1ncn2[C@@H]1O[C@H](CO)[C@@H](N)[C@H]1O | 
0.32 | 0.87 | 8.1 |  | N[C@H]1[C@@H](O)[C@H](n2cnc3c(NCc4cccc(I)c4)ncnc32)O[C@@H]1CO | 
0.0333 | 0.13 | > 10 |  | N=C(N)N[C@H]1[C@@H](O)[C@H](n2cnc3c(N)ncnc32)O[C@@H]1CO | 
0.301 | 1000 | > 10 | > 10 | Nc1ncnc2c1ncn2[C@@H]1O[C@H](CO)[C@@H](O)[C@H]1N | 
0.425 | 1000 | > 10 | > 10 | NC[C@H]1O[C@@H](n2cnc3c(N)ncnc32)[C@H](O)[C@@H]1O | 
0.00019 | 0.00054 | > 10 | > 10 | N[C@@H]1[C@@H](O)[C@H](n2cnc3c(NC4CCCC4)ncnc32)O[C@@H]1CO | 

SMILES | Ki (Adenosine receptor A3 [1]) [µM] | Ki (Adenosine receptor A3 [2]) [µM] | Ki (Adenosine receptor A1) [µM] | Ki (Adenosine receptor A3 [4]) [µM] | Ki (Adenosine receptor A3 [3]) [µM]
NCCNC(=O)[C@H]1O[C@@H](n2cnc3c(N)ncnc32)[C@H](O)[C@@H]1O |  |  | > 10 |  | 14.7
Nc1nc2ccc(Cl)cc2c2nc(-c3ccco3)nn12 [CGS-15943] | 3.26 | 0.253 |  |  | 
